Screening data: PubChem, Sanford-Burnham Center for Chemical Genomics
PMI act satM6P: increases human PMI activity with near-saturating mannose 6-phosphate; coupled PMI enzyme assay, resazurin fluorescence, 20 min; hits give high values; 1 = untreated enzyme, 0 = substrate-free blank; activation factor at 20 µM; 190,000 compounds, 0.34% hits; P34949;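 active = activation factor of 2 or more at 20 µM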
Target sequence (P34949 whole entry, looked up): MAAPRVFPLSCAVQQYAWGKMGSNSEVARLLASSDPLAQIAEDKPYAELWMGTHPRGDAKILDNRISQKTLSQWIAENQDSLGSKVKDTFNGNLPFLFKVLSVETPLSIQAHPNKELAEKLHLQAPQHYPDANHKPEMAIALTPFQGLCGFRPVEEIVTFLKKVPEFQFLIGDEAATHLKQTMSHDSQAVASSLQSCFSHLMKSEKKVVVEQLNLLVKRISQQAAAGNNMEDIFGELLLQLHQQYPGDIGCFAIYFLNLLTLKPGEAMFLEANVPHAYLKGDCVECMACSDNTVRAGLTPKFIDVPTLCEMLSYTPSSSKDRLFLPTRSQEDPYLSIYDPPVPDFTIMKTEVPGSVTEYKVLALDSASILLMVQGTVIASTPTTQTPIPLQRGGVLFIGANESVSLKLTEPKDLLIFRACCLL
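Material: human phosphomannose isomerase with PGI, G6PDH, diaphorase coupling enzymes / Reagent: Man-6-P substrate 1.0 mM / Dosing: single compound dose of 20 µM, 1% DMSO final / Incubation: enzyme reaction with compound 20 min at room temperature / Signal: resorufin fluorescence (Ex 544/Em 590 nm) from resazurin via diaphorase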
PMI activator: phosphomannose isomerase (human) activation; P34949; purified human PMI, coupled resazurin fluorescence, 20 min; hits give high values; 1 = vehicle control, 0 substrate-free wells; activation factor at 20 µM; 190,000 compounds, 0.005% hits;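 active = activation factor of 2 or more at 20 µM, relative to plate controls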
Diaph inh CS: inhibits diaphorase or chemically oxidizes, flagging diaphorase assay artifacts | 190,000 compounds, 0.69% hits | diaphorase resazurin-to-resorufin fluorescence, NADH, 16 min; bacterial (C. kluyveri) enzyme, not human | inhibition, % at 20 µM;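 active = primary screen inhibition at 20 µM above a set limit, cut at about 50% in these data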;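 note: plate controls were DMSO with full reaction for no effect and wells lacking NADH for full effect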
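Detection: fluorescence of resorufin formed from resazurin, Ex 544/Em 590 nm; test system: Clostridium kluyveri diaphorase enzyme; amount: 0.14 U/mL diaphorase, enzyme working solution; times: 16-min room-temperature incubation before reading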
G6PDH counter: counter-screen for G6PDH assay hits: L. mesenteroides G6PDH inhibition; inhibition, % at 5 µM; 200,000 compounds, 0.12% hits; Purified L. mesenteroides G6PDH, diaphorase/resazurin coupled fluorescence, 45 min; in the data active = inhibition above about 50%
Diaph act CS: activates diaphorase or chemically reduces, flagging diaphorase assay artifacts | 190,000 compounds, 0.005% hits | Diaphorase/resazurin coupled assay, resorufin fluorescence, 16 min; hits give high values; 1 = vehicle wells, 0 = NADH-free wells | activation factor at 20 µM | AID 1229;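 active = diaphorase activity raised at least twofold by the compound at 20 µM; inactive = activation factor below 2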
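Material: Clostridium kluyveri diaphorase, purified enzyme; Quantity: enzyme 0.07 U/mL final; Medium: HEPES pH 7.4 buffer with MgCl2 and Tween 20; Dosing: single compound dose of 20 µM, 1% DMSO final; Schedule: 16 min reaction at room temperature; Measured by: red resorufin fluorescence at 544/590 nm excitation/emission.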
Active calls of the source: *; . = no result shown. A selection: hits, their analogues and other compounds. The true share with any hit is near 1.1%.

SMILES	PMI act satM6P	PMI activator	Diaph inh CS	G6PDH counter	Diaph act CS
COc1cc(/C=C2\SC(c3ccccc3)=NC2=O)cc(Cl)c1O	0.5	0.6	64*	17	0.4
CSc1cnn(Cc2ccccc2)c(=O)c1SCc1ccccc1	2.5*	1.6	17	-3	0.8
CCOC(=O)NC1(Nc2ccc(Cl)cn2)Oc2ccccc2O1	0.6	0.7	54*	26	0.5
Cc1ccc2c(c1)c(N=Nc1cccc(C(=O)O)c1)c(O)n2C	1.1	1.2	59*	7	0.4
CNc1ccc(Br)cc(C(=O)/C=C/c2ccc3c(c2)OCO3)c1=O	1	0.8	57*	39	0.4
COc1ccc(-c2nc(=S)c3c([nH]2)Oc2ccc(C)cc2C3)cc1O	2.1*	1.8	2	-6	1
COCCCn1c(=S)[nH]c2c(sc3ccccc32)c1=O	1.4	1.3	64*	4	0.4
O=C(Nc1ccccc1)C1=C[C@@H](c2ccc(Br)cc2)C[C@@H](OCCCCO)O1	0.9	0.9	63*	6	0.4
O=C(c1ccccc1F)N(NC(=O)C(O)(c1ccccc1)c1ccccc1)c1ccccc1	1	0.9	13	4	0.9
Cc1ccc(C)n1-c1ccc(N2CCOCC2)c(Br)c1	1	1	56*	0	0.4
O=C(NC(=S)NNC(=O)c1cnccn1)c1ccc(F)cc1	1.1	0.7	64*	-4	0.4
O=C(O)COn1c(-c2ccccc2)nc2ccc([N+](=O)[O-])cc21	0.8	1.3	50*	14	0.5
Cc1cccc2sc(NNC(=O)c3ccc(S(=O)(=O)N4CCc5ccccc5C4)cc3)nc12	2.1*	1.7	-4	4	1
Nc1cccc2nc3ccccc3cc12	0.9	0.9	10	0	0.9
COc1ccc(N(CC(=O)NC(C)C)S(=O)(=O)c2ccc(NC(C)=O)cc2)cc1	1	1	11	3	0.9
Clc1ccc(/C(Cc2nc3ccccc3[nH]2)=N\Nc2ccccc2)cc1	3*	1.8	0	19	1
Cc1cc(N=Cc2c(O)ccc3cc(Br)ccc23)no1	0.4	0.5	64*	23	0.4
NC1=CC(=O)c2cccc3cccc1c23	0.6	0.4	63*	22	0.4
S=c1nc[nH]c2c1sc1nc(N3CCOCC3)c3c(c12)CCCC3	2*	1.6	30	14	0.7
COc1ccc(NS(=O)(=O)c2ccc3c(c2)Cc2ccccc2-3)cn1	0.8	0.7	21	4	0.8
C=COCCNC(=S)N1CCOCCOCCN(C(=S)NCCOC=C)CCOCC1	0.9	1	14	-2	0.9
Cc1cccc(NCc2ccc(O)c3ncccc23)c1C	0.2	0.4	80*	50	0.2
CC(C)CNC1=CC(=O)CC(c2ccco2)C1 (stereo not drawn)	0.5	0.6	61*	16	0.4
CCOC(=O)/C(=N\Nc1ccc(Br)cc1)N1CCN(c2ccccc2OC)CC1	2.4*	1.8	7	0	0.9
Oc1cccc(C=NCc2ccccc2)c1O	0.5	0.5	62*	60*	0.4
SMILES	PMI act satM6P	PMI activator	Diaph inh CS	G6PDH counter	Diaph act CS
COc1ccc2c(c1)-c1nc(NC(=O)c3ccco3)sc1CC2	0.7	0.8	19	1	0.8
CCC(=O)Nc1ccc(Nc2nc(C)c([N+](=O)[O-])c(Nc3ccc(NC(=O)CC)cc3)n2)cc1	1.1	1	8	-31	0.9
CCc1[nH]c(=O)c(C#N)c2c1CCCC2	1	1	-10	-2	1.1
O=C(c1ccc(Cl)cc1)c1c[nH]c(C(=O)NNc2ccccc2)c1	2.1*	1.7	15	-2	0.9
COC(=O)c1cc2c(C)[nH]c(C)c2cc(C(=O)OC)c1=O	1	1.4	17	-2	0.8
Cn1c(=O)[nH]c(=O)c2c1nc(Br)n2C/C=N/Nc1ccccc1	3*	2*	-14	12	1.1
Cc1cccc(NS(=O)(=O)c2cc(C(=O)OC(C)C(=O)NCc3ccc4c(c3)OCO4)ccc2C)c1 (stereo not drawn)	1	0.9	20	-17	0.8
CCN(C(=O)c1coc(=O)c(Br)c1)c1ccc2c(c1)OCO2	0.6	0.5	66*	27	0.3
CC(C)(C)NC(=O)/C(=C\C=C\c1ccccc1)NC(=O)c1ccc([N+](=O)[O-])cc1	0.9	0.9	14	11	0.9
COc1cccc(/C=N/n2c(-c3n[nH]c4c3CCC4)n[nH]c2=S)c1O	0.8	0.8	58*	28	0.4
O=S(=O)(Cc1ccc(Cl)cc1)c1ncc(CO)n1Cc1ccccc1	1	1	2	6	1
Cc1ccc(Cl)c(OCC(=O)Nc2sc(C)c(C)c2C#N)c1	1.2	1.1	-10	7	1.1
COC(=O)c1ccccc1NC(=S)N(Cc1ccc2c(c1)OCO2)Cc1cc2cccc(C)c2[nH]c1=O	0.9	0.9	22	-3	0.8
Cc1cc(-c2csc(N)n2)c(C)n1CCc1ccccc1	2*	1.7	19	2	0.8
O=C(Nc1nc2c(cc3c4c(cccc42)CC3)s1)c1ccccc1Cl	0.9	0.8	17	-13	0.8
O=C(NNc1ccc([N+](=O)[O-])cc1)c1ccccc1F	2.3*	1.7	-5	6	1
CCc1ccc(NC(=O)C(CC)c2ccccc2)cc1 (stereo not drawn)	1.2	1.1	6	5	0.9
NC(=S)N/N=C/c1ccc(-c2cc(Cl)c(Cl)cc2Cl)o1	2*	1.6	-4	13	1
COc1cc2c(cc1OC)C(c1cccc([N+](=O)[O-])c1)N(C(=O)c1ccccc1C(=O)O)CC2 (stereo not drawn)	1	1	0	2	1
Cc1nc2c(C(=O)NCc3ccccc3Cl)c[nH]n2c(=O)c1Cl	1	1	15	-11	0.8
O=C(c1ccccc1)c1c[nH]c(C(=O)C(Cl)(Cl)Cl)c1	1	1.1	9	6	0.9
CCCCC(=O)OCC(=O)Nc1ccc(SC(F)F)cc1	1	1	0	-2	1
O=C(O)C/C=C(/NC(=O)OCc1ccccc1)C(=O)OCc1ccccc1	2.8*	1.9	6	9	0.9
CC[n+]1ccc(/C=C2\Sc3ccccc3N2CCCS(=O)(=O)[O-])c2ccccc21	0.9	0.9	7	15	0.9
CCOCCCNC(=S)N1CCCN(c2nc3c(C)c(C)ccc3cc2C#N)CC1	.	.	.	7	.
